# Experimental data from the RNAGym collection of RNA variant scans (doi:10.1126/science.aae0568).
# Fewer inactive variants are shown than the library holds.
# B1: tRNA (parent)
# chain: GUUCCGUUGGCGUAAUGGUAACGCGUCUCCCUCCUAAGGAGAAGACUGCGGGUUCGAGUCCCGUACGGAACG
# Variants of: B1
# Assay: yeast fitness relative to wild type (ratio to wild type); higher = fitter; tRNA-Arg(CCU), competitive growth, 37 C, YPD
# Method in brief: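 Gene amplicons from the start population and from each of six end populations were read by 100-nucleotide paired-end sequencing. Those end populations came from pooled Saccharomyces cerevisiae strains carrying tRNA-Arg(CCU) gene variants at the native locus, competed in YPD at 37°C for 24 hours. Fitness relative to wild type was worked out from changes in genotype frequencies. Genotypes needed ≥ 100 starting reads, and estimates < 0.5 were set to 0.5.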
row,Variant,yeast fitness
1,A42G G52C,0.574
2,A42G G52A,0.648
3,A42U C62G G63C A65U,≤ 0.5
4,A42G G50C G58A A69C,≤ 0.5
5,A42U G67C A69C,0.573
6,A42G U54A,0.612
7,A42G U54C,0.815
8,A43U C61G C62U G68A A69C,≤ 0.5
9,A43G G48A,0.933
10,A42G G48A C61G,≤ 0.5
11,A43C C46A G48C,0.851
12,A43G G63C G68A,≤ 0.5
13,A43U C49U C62U,0.79
14,A42U G67U,0.813
15,A42U G67A,0.758
16,A43C U64C,0.997
17,A42U A43G G48C U53A,0.566
18,A43G A69U,1.04
19,A43C C49U C55G,0.519
20,A42U G63C,0.715
21,A43G C49U A57C A65U,≤ 0.5
22,A43U C60G C62U,0.839
23,A43U C60G C62G,≤ 0.5
24,A42U G58U G68C,≤ 0.5

row,Variant,yeast fitness
1,A43G G52C C55A C61A,≤ 0.5
2,A43U G48A C60A,0.586
3,A43G G44C C66U,0.57
4,A43U A65C A69C,≤ 0.5
5,A42G C62G,0.848
6,A42G C62U,0.962
7,A42U A69U,1.02
8,A42U G44C A45U C49G,≤ 0.5
9,A43G G44A C46A,0.976
10,A42G A43C A69G,0.835
11,A42G G67A G68A,≤ 0.5
12,A42C G68C,0.657
13,A43U C61A A65U,≤ 0.5
14,A42U C61A,0.683
15,A42U C61G,0.686
16,A42C U64C,0.882
17,A42U G56A C62A,0.586
18,A43C G68A,0.922
19,A42G U47A U53C,≤ 0.5
20,A42G A57C U59C C61U,≤ 0.5
21,A43G G50A G51A C62U,≤ 0.5
22,A43C G48A A70C,1.13
23,A43C U47A G58C U64C,≤ 0.5
24,A43G G52A A69U A70C,≤ 0.5

row,Variant,yeast fitness
1,A42U C62A,0.636
2,A43G C62A,0.72
3,A43G C62G,0.752
4,A43G C62U,0.877
5,A42G G44C A65C,0.563
6,A42G A43G C49U,0.556
7,A43G G56C,0.766
8,A42U C46U C62U,0.89
9,A42U C62A A65U,0.604
10,A42U U59A U64G,≤ 0.5
11,A43C U53A U54C,0.583
12,A42U A45U C49G,0.526
13,A42U A43U,1.01
14,A43U A45U A57C C66U,≤ 0.5
15,A43U C46G A57G U64A A70G,≤ 0.5
16,A42U G48A U54C,0.696
17,A43U C62A,0.702
18,A43G G58A,0.969
19,A42G C55A,0.607
20,A43C U53C C66U A70C,≤ 0.5
21,A42U A70U,0.919
22,A42U A70C,1.01
23,A42U A70G,1
24,A43U A70G,0.937

row,Variant,yeast fitness
1,A43U A70C,0.898
2,A42G A45U G50C,≤ 0.5
3,A43G G63A A69U,0.812
4,A43C U54A A57G,≤ 0.5
5,A43G G50C U59C,≤ 0.5
6,A42U G48A C61G C66G,≤ 0.5
7,A42U A57C A69C,≤ 0.5
8,A42U A43G C61A,0.723
9,A42G G50C,0.634
10,A42C G67C,0.829
11,A42C G67U,0.811
12,A43G G48C C66G,≤ 0.5
13,A42G C46A G68A A70U,0.568
14,A42U A45C C55U A69C,≤ 0.5
15,A42G A43U U54A,≤ 0.5
16,A42G A69G,0.749
17,A42G A69U,0.959
18,A42G C49G U54C,0.536
19,A42U G44C,0.842
20,A42U G50A,0.743
21,A43G C60U C62U,0.536
22,A43U C66U,0.829
23,A42C U47A G52A,≤ 0.5
24,A43G A57C C60G,≤ 0.5

row,Variant,yeast fitness
1,A43C C60G G67A,≤ 0.5
2,A43G U53C C55U C62U,≤ 0.5
3,A42G G44C A57C,≤ 0.5
4,A42U A57C C61U A65U,0.58
5,A42U C49A G56C A65G,≤ 0.5
6,A42G A57C C61G,0.708
7,A42U C46G,1.12
8,A42U U47C G51A A70C,0.502
9,A42U G52C A70G,0.521
10,A43C G50C A70U,0.574
11,A42G C60A,0.512
12,A43U C46U A69U,0.807
13,A42U C62U A65C,0.526
14,A43G G44A C46A G67A,0.59
15,A43G A45C C49G,0.532
16,A42G U47G,0.771
17,A42G U47C,0.959
18,A43U C60A C62U,0.65
19,A42U A57C C61U G67C,≤ 0.5
20,A43G C60U A65G,0.535
21,A42U G44C U54A,≤ 0.5
22,A43G A45U G67U,0.682
23,A43G A45U U47C G63A,≤ 0.5
24,A43C A65C,1.03

row,Variant,yeast fitness
1,A43U C46A A65C A70U,≤ 0.5
2,A43G U64A,0.77
3,A43G U64C,0.923
4,A43G G50A G51A,≤ 0.5
5,A42U G68C,0.664
6,A42U G68U,0.744
7,A43G C55U C61A,≤ 0.5
8,A43C G63A A65C,0.701
9,A43C G44C C55G C62U,0.661
10,A43C A69U A70C,1.03
11,A43G C61A,0.616
12,A42G C60A C62A,≤ 0.5
13,A43C C60A,0.591
14,A43C C60G,0.953
15,A43U C49G G63A A69C,≤ 0.5
16,A42U C55A,0.584
17,A43G G68C,0.712
18,A43C G48C A57G,0.817
19,A43G G50A,0.864
20,A42G G52C G58C,≤ 0.5
21,A42G G48C,0.741
22,A42G A45C,0.856
23,A43G G51A C55G C60U,≤ 0.5
24,A43U A45C,0.837

row,Variant,yeast fitness
1,A42G G48A G68C A70U,≤ 0.5
2,A43G C66A,0.791
3,A43C G58C,1.03
4,A42G C46U G52C C61A,≤ 0.5
5,A42C U64C A70U,1.12
6,A43G C55A A69U,0.633
7,A42U A43G G52C C60A,≤ 0.5
8,A42U A43G G52C,≤ 0.5
9,A43G U64G C66U,0.544
10,A43U C62U A70C,0.637
11,A43G A57U G58A,0.531
12,A42G G44C A45G,0.723
13,A43U,0.988
14,A43G,0.991
15,A43C,0.997
16,A42G A65U,0.689
17,A42G A65C,0.755
18,A43G G51A C61U C62G,≤ 0.5
19,A43C C62A,0.874
20,A43C A70U,1.06
21,A42C U53A,0.626
22,A43C C49A C66A,≤ 0.5
23,A42U G58A C61G A70U,≤ 0.5
